What was measured:
[1] = folding enthalpy; higher = less favourable; fluorescence melt of hairpins on a sequencing array, two-state fit; conditions: sodium 0.088 M
Method in brief: (§1)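 Folding enthalpy and melting temperature were estimated with bootstrapped two-state fits and combined across four replicates by inverse-variance weighting, with fitted temperatures raised by 9.35 °C to match UV melts. The data were Cy3 fluorescence of library hairpins, with annealed Cy3 and quencher oligos, on a sequenced MiSeq flow cell in 50 mM Na-HEPES pH 8.0, 25 mM NaCl, imaged in 2.5 °C steps up to 60 °C and normalised to pre-quench Cy3 and control constructs.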

[2] = melting temperature; fluorescence melt of hairpins on a sequencing array, two-state fit, raised by 9.35 °C to match UV melts; conditions: sodium 0.088 M
Method in brief: as §1

| Sequence | folding enthalpy [1] [kcal/mol] | Tm [2] [°C] |
| --- | --- | --- |
| GACCACGAAAGTGGCGTC ((((((....)))..))) | -12.5 | 45.6 |
| GACCACGCGAAAGCGGTC (((..(((....)))))) | -13.2 | 47.3 |
| GACCAGGGAAACCCGGTC ((((.((....)).)))) | -37.7 | 50.1 |
| GACCAGGGAAACTTGGTC (((((.(....).))))) | -37.8 | 47.8 |
| GACCATCCGAAAGGAGTC (((..(((....)))))) | -14.4 | 26.4 |
| GACCATGGAAACATGATC ((.((((....)))).)) | -23.2 | 35.4 |
| GACCCAGGAAACTAGGTC ((((.((....)).)))) | -26.7 | 36 |
| GACCCCGAAAGGGTCGTC ((((((....)))..))) | -24.6 | 58.2 |
| GACCCCGGAAACAGGGTC (((((.(....).))))) | -29.5 | 48.8 |
| GACCCCGGAAACGGGATC ((.((((....)))).)) | -16.3 | 45.8 |
| GACCCGCGAAAGCGAGTC (((.(((....))).))) | -26.7 | 55.7 |
| GACCCTGGAAACAGAGTC (((.(((....))).))) | -29.5 | 36.6 |
| GACCGACCGAAAGGTGTC (((..(((....)))))) | -15.8 | 35.9 |
| GACCGACGAAAGTCCGTC (((.(((....))).))) | -23.9 | 43.1 |
| GACCGAGGAAACTCGACC (..((((....))))..) | -14.3 | 26.6 |
| GACCGAGGAAACTTGGTC ((((.((....)).)))) | -32.5 | 50.1 |
| GACCGCGAAAGCGAGTC ((((((....))).))) | -20 | 64.1 |
| GACCGCGAAAGCGATGTC ((((((....)))..))) | -14.9 | 44.3 |
| GACCGCGAAAGCGCTGTC ((((((....)))..))) | -14.3 | 39 |
| GACCGGGGAAACCCGGCC (.(((((....))))).) | -11.2 | 50.4 |
| GACCTACCGAAAGGTGTC (((..(((....)))))) | -18 | 30.8 |
| GACCTACGAAAGTAGTC (((.(((....)))))) | -17.3 | 42.1 |
| GACCTAGAAATAGGTC ((((((....)))))) | -35.6 | 51.3 |

| Sequence | folding enthalpy [1] [kcal/mol] | Tm [2] [°C] |
| --- | --- | --- |
| GACCTCGGAAACGAAGTC (((.(((....))).))) | -24.9 | 34.7 |
| GACCTCGGAAACGAGACC (..((((....))))..) | -11.8 | 26.1 |
| GACCTCGGAAACGAGATC ((.((((....)))).)) | -20.3 | 40.5 |
| GACCTGGGAAACCAGATC ((.((((....)))).)) | -22.5 | 36.1 |
| GACCTGGGAAACTAGGTC (((((.(....).))))) | -42.5 | 50.1 |
| GACCTTCCGAAAGGAGTC (((..(((....)))))) | -11.8 | 26.4 |
| GACCTTGGAAACGAGGTC (((((.(....).))))) | -38.9 | 50.9 |
| GACGAACGAAAGTTGTC (((.(((....)))))) | -25.8 | 44.9 |
| GACGAAGAAATTCGTC ((((((....)))))) | -34.1 | 53.8 |
| GACGAAGGAAACTTCATC ((.((((....)))).)) | -14.7 | 26.9 |
| GACGAAGGAAACTTCGCC (.(((((....))))).) | -16.8 | 43.7 |
| GACGAAGGAAACTTCGTC (((((((....))))))) | -43.9 | 63.5 |
| GACGACACGAAAGTGGTC (((..(((....)))))) | -15.3 | 41.2 |
| GACGACCGAAAGGTAGTC (((.(((....))).))) | -38.6 | 57.7 |
| GACGACCGAAAGGTGTC (((.(((....)))))) | -26.5 | 52.2 |
| GACGACGAAAGTCAGTC ((((((....))).))) | -24.9 | 54.1 |
| GACGACGAAAGTCCGGTC ((((((....)))..))) | -18 | 39.3 |
| GACGACGAAAGTCTTGTC ((((((....)))..))) | -16.2 | 40.3 |
| GACGACGCGAAAGCGGTC (((..(((....)))))) | -11.5 | 47 |
| GACGAGGCGAAAGCCGTC (((..(((....)))))) | -8.76 | 51.5 |
| GACGAGGGAAACCCCGTC ((((.((....)).)))) | -31.4 | 51 |
| GACGATGCGAAAGCAGTC (((..(((....)))))) | -16.9 | 44 |
| GACGATGGAAACATTGTC (((.(((....))).))) | -35.2 | 47.1 |

| Sequence | folding enthalpy [1] [kcal/mol] | Tm [2] [°C] |
| --- | --- | --- |
| GACGATGGAAACGTCGTC (((((.(....).))))) | -35.1 | 54.5 |
| GACGCAGGAAACCGCATC ((.((.(....).)).)) | -12.4 | 28.5 |
| GACGCCCGAAAGGGAGTC (((.(((....))).))) | -32.8 | 66.7 |
| GACGCCGAAAGGCCTGTC ((((((....)))..))) | -13.5 | 35.1 |
| GACGCCGAAAGGCTAGTC ((((((....)))..))) | -18.1 | 46.8 |
| GACGCCGAAAGGCTCGTC ((((((....)))..))) | -14.5 | 50 |
| GACGCCGGAAACGACGCC (.((.((....)).)).) | -21.7 | 39.7 |
| GACGCGCCGAAAGGCGTC (((..(((....)))))) | -6.51 | 37.7 |
| GACGCGCGAAAGCGGTC (((.(((....)))))) | -14 | 55 |
| GACGCTGCGAAAGCAGTC (((..(((....)))))) | -8.26 | 37.2 |
| GACGCTGGAAACAGCACC (..((((....))))..) | -11.1 | 30 |
| GACGCTGGAAACGGCGTC (((((.(....).))))) | -44.2 | 64.9 |
| GACGGAACGAAAGTTGTC (((..(((....)))))) | -19.2 | 30.7 |
| GACGGACGAAAGTCGTC (((.(((....)))))) | -27.3 | 55.6 |
| GACGGACGAAAGTCTGTC (((.(((....))).))) | -35.3 | 60.5 |
| GACGGCCGAAAGGCGTC (((.(((....)))))) | -20.6 | 64.8 |
| GACGGCGAAAGCCCCGTC ((((((....)))..))) | -15.8 | 42.8 |
| GACGGCGAAAGCCTGGTC ((((((....)))..))) | -15.1 | 49.9 |
| GACGGCGGAAACGCCACC (..((((....))))..) | -9.98 | 26.9 |
| GACGGGACGAAAGTCGTC (((..(((....)))))) | -17.1 | 45.8 |
| GACGGGGGAAACTCCGTC (((((.(....).))))) | -37.9 | 58.1 |
| GACGGTGGAAACATCGTC ((((.((....)).)))) | -43.6 | 53.7 |
| GACGTAGGAAACCACGTC (((((.(....).))))) | -29.5 | 47.2 |

| Sequence | folding enthalpy [1] [kcal/mol] | Tm [2] [°C] |
| --- | --- | --- |
| GACGTAGGAAACTACACC (..((((....))))..) | -10.2 | 25.2 |
| GACGTAGGAAACTATGTC (((.(((....))).))) | -30 | 43.9 |
| GACGTAGGAAACTGTGTC (((..((....))..))) | -9.59 | 25.7 |
| GACGTCCCGAAAGGGGTC (((..(((....)))))) | -10.9 | 39.9 |
| GACGTCCGAAAGGAGTC (((.(((....)))))) | -24 | 49 |
| GACGTCGCGAAAGCGGTC (((..(((....)))))) | -11.5 | 39.3 |
| GACGTCGGAAACGACATC ((.((((....)))).)) | -12.7 | 37.2 |
| GACGTCGGAAACGGCGTC ((((.((....)).)))) | -46.9 | 62.3 |
| GACGTGCGAAAGCATGTC (((.(((....))).))) | -35.2 | 65.1 |
| GACGTGGCGAAAGCCGTC (((..(((....)))))) | -16.5 | 50.4 |
| GACGTGGGAAACTGCGTC ((((..(....)..)))) | -24.6 | 47.6 |
| GACGTTGGAAACAACATC ((.((((....)))).)) | -16.8 | 32.4 |
| GACGTTGGAAACGACGTC (((((.(....).))))) | -35.1 | 55.8 |
| GACTAACGAAAGTTGGTC (((.(((....))).))) | -40.4 | 51.3 |
| GACTAAGGAAACTTAGTC (((((((....))))))) | -35.1 | 52.5 |
| GACTAAGGAAACTTGGTC (((.(((....))).))) | -30.1 | 39.3 |
| GACTACCGAAAGGTGTC (((.(((....)))))) | -21.6 | 49.6 |
| GACTACGAAAGTAATGTC ((((((....)))..))) | -15.7 | 34.3 |
| GACTACGAAAGTAGCGTC ((((((....)))..))) | -12.7 | 43.8 |
| GACTAGCGAAAGCTCGTC (((.(((....))).))) | -19.1 | 48 |
| GACTAGCGAAAGCTGTC (((.(((....)))))) | -19.6 | 50.3 |
| GACTAGGAAACTAGTC ((((((....)))))) | -34 | 50.8 |
